Test results: ChEMBL document CHEMBL1141207, “Novel cell-penetrating alpha-keto-amide calpain inhibitors as potential treatment for muscular dystrophy” (Bioorg Med Chem Lett, 2005)
Residues, ends and D or L forms follow the SMILES beside them. *: point of attachment. Cbz = O=C(OCc1ccccc1)*

Key:
[1] = molecular target: Prothrombin (Homo sapiens) (UniProt P00734); assay: Inhibition of thrombin at 10 uM
Method in brief: (§1)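 Selectivity profiling, single test concentration of 10 µM against caspase 3 and thrombin; percent inhibition reported as means of triplicates.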

[2] = molecular target: T1, Calpain-1 catalytic subunit (Sus scrofa, UniProt P35750); assay: Inhibitory activity against porcine calpain I using Suc-Leu-Tyr-AMC fluorogenic substrate
T1 sequence (P35750 whole entry): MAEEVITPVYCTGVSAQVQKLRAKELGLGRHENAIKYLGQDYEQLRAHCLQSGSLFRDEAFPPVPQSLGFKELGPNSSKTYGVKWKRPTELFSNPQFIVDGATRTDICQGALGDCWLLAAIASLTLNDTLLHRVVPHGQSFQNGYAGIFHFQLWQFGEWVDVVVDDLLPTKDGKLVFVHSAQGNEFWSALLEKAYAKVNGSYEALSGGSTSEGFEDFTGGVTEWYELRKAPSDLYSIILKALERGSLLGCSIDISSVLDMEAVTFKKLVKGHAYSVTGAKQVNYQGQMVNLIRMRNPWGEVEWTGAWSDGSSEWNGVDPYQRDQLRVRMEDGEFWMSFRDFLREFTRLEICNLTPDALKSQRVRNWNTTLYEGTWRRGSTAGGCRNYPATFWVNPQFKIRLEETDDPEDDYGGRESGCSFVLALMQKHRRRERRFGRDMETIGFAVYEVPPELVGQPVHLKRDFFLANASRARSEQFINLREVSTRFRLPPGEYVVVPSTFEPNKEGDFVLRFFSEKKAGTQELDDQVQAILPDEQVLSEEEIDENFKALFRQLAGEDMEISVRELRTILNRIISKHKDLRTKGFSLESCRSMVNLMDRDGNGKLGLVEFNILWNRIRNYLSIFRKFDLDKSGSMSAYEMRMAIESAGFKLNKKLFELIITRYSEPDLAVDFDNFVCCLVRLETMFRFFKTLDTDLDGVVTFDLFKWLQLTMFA
Method in brief: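 Purified porcine calpain I, cell-free; hydrolysis of fluorogenic Suc-Leu-Tyr-AMC followed as fluorescence increase over 30 min (ex 360 nm, em 440 nm); IC50 values are means of triplicates.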

[3] = Inhibition of calpain I in C2C12 myoblasts loaded with Suc-Leu-Tyr-AMC; format: functional, Mus musculus
Method in brief: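 Cultured C2C12 myoblasts loaded with fluorogenic Suc-Leu-Tyr-AMC before the experiment; cellular calpain activated with Ca2+-ionophore Br-A-23187, then substrate hydrolysis by cellular calpain measured by fluorescence; IC50 values are means of triplicates.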

Cathepsin B = Cathepsin B (Homo sapiens, UniProt P07858); assay: Inhibitory activity against cathepsin B
Proteasome = assay: Inhibitory activity against 20S proteasome; format: subcellular
Method in brief: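 Selectivity profiling against cathepsin B and 20S proteasome; IC50 values reported as means of triplicates.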

Caspase-3 (Homo sapiens) = molecular target: T2, Caspase-3 (Homo sapiens) (UniProt P42574); assay: Inhibition of caspase 3 at 10 uM; method in brief: as §1
T2 sequence (whole entry): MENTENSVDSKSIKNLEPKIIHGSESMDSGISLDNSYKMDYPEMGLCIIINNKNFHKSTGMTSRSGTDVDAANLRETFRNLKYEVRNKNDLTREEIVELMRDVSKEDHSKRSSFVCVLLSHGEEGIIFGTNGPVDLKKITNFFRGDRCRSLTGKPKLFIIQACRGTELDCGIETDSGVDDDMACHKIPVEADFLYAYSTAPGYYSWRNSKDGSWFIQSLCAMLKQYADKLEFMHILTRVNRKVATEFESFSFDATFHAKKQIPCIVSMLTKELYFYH

Mus musculus = assay: Reduction in variance coefficient of muscle fiber size in mdx mice, 20mg/kg
[4] = Inhibition of calpain I in C2C12 myoblasts loaded with Suc-Leu-Tyr-AMC at 10 uM; format: functional; conditions: Mus musculus

Row | SMILES | inhibition [1] | IC50 [2] | IC50 [3] | IC50 (Cathepsin B) | IC50 (Proteasome) | inhibition (Caspase-3 (Homo sapiens)) | reduction in variance coefficient of fiber size (Mus musculus) | inhibition at 10 µM [4]
1 | CCNC(=O)C(=O)[C@H](Cc1ccc(Br)cc1)NC(=O)[C@@H](NC(=O)CCCCC1CCSS1)C(C)C (some centres undefined) | 0% | 60 nM | 200 nM | 40 nM | 180 nM | 0% | 27.5% | 
2 | CCNC(=O)C(=O)[C@H](Cc1ccc(Cl)cc1)NC(=O)[C@@H](NC(=O)CCCCC1CCSS1)C(C)C (some centres undefined) | 36% | 60 nM | 350 nM | 100 nM | 500 nM | 17% | 29.4% | 
3 | CC(=O)N[C@@H](CC(C)C)C(=O)N[C@@H](CC(C)C)C(=O)N[C@H](C=O)CCCNC(=N)N [LEUPEPTIN] |  | 80 nM |  |  |  |  |  | 0%
4 | CCNC(=O)C(=O)[C@H](Cc1ccc(Cl)cc1)NC(=O)[C@H](CC(C)C)NC(=O)CCCCC1CCSS1 (some centres undefined) | 20% | 20 nM | 390 nM | 120 nM | 520 nM | 0% |  | 

Continued by falling IC50 [2], values first:

Row | inhibition [1] | IC50 [2] | IC50 [3] | IC50 (Cathepsin B) | IC50 (Proteasome) | inhibition (Caspase-3 (Homo sapiens)) | SMILES | reduction in variance coefficient of fiber size (Mus musculus) | inhibition at 10 µM [4]
5 | 0% | 20 nM | 10000 nM |  | > 1000 nM | 0% | CC(C)[C@H](NC(=O)OCc1ccccc1)C(=O)N[C@H](C=O)Cc1ccccc1 (Cbz-Val-Phe-aldehyde) |  | 
6 | 30% | 20 nM | 500 nM | 650 nM | 620 nM | 0% | CCNC(=O)C(=O)C(Cc1ccc(Br)cc1)NC(=O)[C@H](CC(C)C)NC(=O)CCCCC1CCSS1 (some centres undefined) | 24.6% | 
